# ChEMBL document CHEMBL1137547, “Synthesis and antifungal activities of novel 2-aminotetralin derivatives” (2007)
# Legend:
# Assay type in all cases: functional
# Candida albicans = experiment: Antifungal activity against Candida albicans after 24 hrs
# Procedure, shortened: (§1)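 Candida yeasts were tested by NCCLS microdilution in RPMI 1640 buffered with 0.165 M MOPS and incubated at 35 °C. Compounds were dissolved in DMSO and serially diluted in medium. Isolates came from ATCC or the clinic. The MIC was read at 24 h as the lowest concentration achieving ≥80% growth inhibition versus the control.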
# Candida parapsilosis = experiment: Antifungal activity against Candida parapsilosis after 24 hrs; conditions: Lodderomyces parapsilosis; procedure, shortened: as §1
# Cryptococcus neoformans = experiment: Antifungal activity against Cryptococcus neoformans after 72 hrs
# Procedure, shortened: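 Cryptococcus neoformans was tested by NCCLS serial dilution in MOPS-buffered (0.165 M) RPMI 1640 at 35 °C. Compounds were dissolved in DMSO and diluted in medium. The MIC was read at 72 h as the lowest concentration giving turbidity inhibition of ≥80% relative to the growth control.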
# Trichophyton rubrum = experiment: Antifungal activity against Trichophyton rubrum
# Procedure, shortened: (§2)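 Dermatophytes were tested by NCCLS serial dilution in RPMI 1640 with 0.165 M MOPS and incubated at 28 °C. Compounds were dissolved in DMSO and diluted in medium. Strains came from ATCC or clinical isolates. The MIC was read at 7 d as the lowest concentration reducing turbidity by ≥80% relative to the drug-free control.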
# Fonsecaea compacta = experiment: Antifungal activity against Fonsecaea compacta
# Procedure, shortened: (§3)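 NCCLS broth serial dilution in RPMI 1640 buffered with 0.165 M MOPS. Compounds were dissolved in DMSO and serially diluted in medium. Strains came from ATCC or clinical isolates. The growth MIC for filamentous fungi was read at 7 d, taken as the lowest concentration giving ≥80% turbidity inhibition versus the growth control.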
# Aspergillus fumigatus = experiment: Antifungal activity against Aspergillus fumigatus; procedure, shortened: as §3
# Microsporum = experiment: Antifungal activity against Microsporum gypseum; procedure, shortened: as §2
Structure (SMILES),MIC (Candida albicans) [µM],MIC (Candida parapsilosis) [µM],MIC (Cryptococcus neoformans) [µM],MIC (Trichophyton rubrum) [µM],MIC (Fonsecaea compacta) [µM],MIC (Aspergillus fumigatus) [µM],MIC (Microsporum) [µM]
CCCCCCCCCCN1CCc2cc(O)c(O)cc2C1,> 64,0.5,1,1,16,16,> 64
Oc1cccc2c1CC(NCc1ccccc1)CC2 (stereo not given),64,> 64,> 64,0.5,32,> 64,32
Oc1ccc2c(c1)CC(Nc1ccc(Cl)cc1)CC2 (stereo not given),> 64,32,16,2,32,64,4
Oc1cccc2c1CC(Nc1ccc(Cl)cc1)CC2 (stereo not given),16,32,32,8,64,> 64,8
Oc1ccc2c(c1)CCC(NCc1ccccc1)C2 (stereo not given),64,> 64,> 64,8,> 64,> 64,> 64
CCCCCCCCNC1CCc2cccc(OC)c2C1 (stereo not given),16,32,16,4,8,32,8
COc1cccc2c1CC(NCc1ccccc1)CC2 (stereo not given),> 64,> 64,> 64,32,> 64,> 64,4
Oc1cccc2c1CCC(NCc1ccccc1)C2 (stereo not given),64,> 64,> 64,0.125,> 64,> 64,> 64
COc1ccc(NC2CCc3cccc(OC)c3C2)cc1 (stereo not given),> 64,> 64,> 64,32,> 64,> 64,16
COc1ccc(NC2CCc3ccc(O)cc3C2)cc1 (stereo not given),> 64,64,> 64,0.5,> 64,> 64,32
CCCCCCCCNC1CCc2c(O)cccc2C1 (stereo not given),8,64,32,4,8,> 64,8
CCCCCCCCCNC1CCc2ccc(OC)cc2C1 (stereo not given),0.25,4,4,0.0625,2,16,4
CCCCCCCCCNC1CCc2cccc(OC)c2C1 (stereo not given),0.5,1,4,2,2,16,64
CCCCCCCCCNC1CCc2c(O)cccc2C1 (stereo not given),1,32,8,4,4,64,8
COc1ccc2c(c1)CCC(Nc1ccc(Cl)cc1)C2 (stereo not given),> 64,> 64,> 64,1,> 64,> 64,16
COc1cccc2c1CC(Nc1ccc(Cl)cc1)CC2 (stereo not given),> 64,> 64,> 64,> 64,> 64,> 64,32
CCCCCCCCNC1CCc2ccc(OC)cc2C1 (stereo not given),1,32,16,4,4,64,8
Oc1ccc2c(c1)CCC(Nc1ccc(Cl)cc1)C2 (stereo not given),> 64,32,16,0.25,32,64,4
COc1ccc(NC2CCc3cccc(O)c3C2)cc1 (stereo not given),> 64,> 64,> 64,2,> 64,> 64,16
COc1ccc2c(c1)CC(NCc1ccccc1)CC2 (stereo not given),64,> 64,> 64,4,> 64,> 64,> 64
Oc1ccc2c(c1)CC(NCc1ccccc1)CC2 (stereo not given),64,> 64,> 64,16,> 64,> 64,> 64
COc1ccc(NC2CCc3cc(OC)ccc3C2)cc1 (stereo not given),> 64,> 64,> 64,8,> 64,> 64,8
COc1ccc(NC2CCc3c(O)cccc3C2)cc1 (stereo not given),> 64,32,> 64,0.25,> 64,> 64,16
COc1ccc(NC2CCc3cc(O)ccc3C2)cc1 (stereo not given),> 64,64,64,0.5,> 64,> 64,16
COc1ccc2c(c1)CC(Nc1ccc(Cl)cc1)CC2 (stereo not given),> 64,> 64,> 64,16,> 64,> 64,16
COc1ccc(NC2CCc3ccc(OC)cc3C2)cc1 (stereo not given),> 64,> 64,> 64,0.5,64,> 64,16
CCCCCCCCNC1CCc2ccc(O)cc2C1 (stereo not given),4,32,16,8,8,> 64,4
COc1ccc(NC2CCc3c(cccc3OC)C2)cc1 (stereo not given),> 64,> 64,> 64,2,> 64,> 64,8
COc1cccc2c1CCC(Nc1ccc(Cl)cc1)C2 (stereo not given),> 64,> 64,> 64,2,> 64,> 64,16
Oc1cccc2c1CCC(Nc1ccc(Cl)cc1)C2 (stereo not given),2,8,8,2,16,64,0.5
